An excerpt weighted towards active compounds, which were near 3.1% of everything screened.
HSF-1 act: increases HSF-1 driven luciferase reporter signal; NIH3T3-HGL HSF-1 luciferase reporter, MG132, 8 h; 100% = twice DMSO control signal; activation, % at 9 µM; 300,000 compounds, 1.7% hits; AID 504408;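 active means mean replicate activation of at least 50% with a set share of replicates each reaching 50%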
HKDC1 inhibitor: HKDC1 (human) hexokinase inhibition. recombinant HKDC1, G6PDH/diaphorase resazurin coupled fluorescence. inhibition, % at 20 µM. Q2TB90. 340,000 compounds, 0.16% hits;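 active means inhibition above about 35% when tested at 20 µM, limit read from the data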
Target sequence (Q2TB90 whole entry, looked up): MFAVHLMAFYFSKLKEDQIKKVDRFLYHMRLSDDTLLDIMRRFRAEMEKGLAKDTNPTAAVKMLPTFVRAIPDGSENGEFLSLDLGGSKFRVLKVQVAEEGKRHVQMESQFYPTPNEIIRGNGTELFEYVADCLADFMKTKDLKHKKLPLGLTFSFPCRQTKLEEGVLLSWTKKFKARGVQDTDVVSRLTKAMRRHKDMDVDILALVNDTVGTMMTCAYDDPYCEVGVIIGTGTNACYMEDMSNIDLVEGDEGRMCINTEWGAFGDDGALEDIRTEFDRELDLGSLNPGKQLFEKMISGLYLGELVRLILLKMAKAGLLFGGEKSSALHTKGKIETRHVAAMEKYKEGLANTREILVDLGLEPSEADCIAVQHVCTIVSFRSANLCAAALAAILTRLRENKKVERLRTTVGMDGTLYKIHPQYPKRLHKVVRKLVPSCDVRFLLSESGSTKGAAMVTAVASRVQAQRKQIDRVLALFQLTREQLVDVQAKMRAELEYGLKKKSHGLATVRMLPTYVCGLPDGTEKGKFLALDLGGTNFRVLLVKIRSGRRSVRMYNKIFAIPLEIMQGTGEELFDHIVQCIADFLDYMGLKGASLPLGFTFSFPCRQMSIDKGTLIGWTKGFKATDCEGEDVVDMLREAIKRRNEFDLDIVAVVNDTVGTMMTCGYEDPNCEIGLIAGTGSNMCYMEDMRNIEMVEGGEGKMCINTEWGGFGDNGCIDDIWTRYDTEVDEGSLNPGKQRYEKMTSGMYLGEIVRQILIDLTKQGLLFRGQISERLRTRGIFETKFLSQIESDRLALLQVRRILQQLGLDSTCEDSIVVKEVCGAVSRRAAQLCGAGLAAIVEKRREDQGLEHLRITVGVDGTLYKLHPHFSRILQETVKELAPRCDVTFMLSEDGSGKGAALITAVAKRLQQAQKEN
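Assay system: in-house recombinant HK5 (HKDC1) enzyme. Input: HKDC1 at 5 µg/mL. Medium: Tris pH 8.0 buffer with MgCl2, Tween-20, BSA, BME. Dosing: single 20 µM dose. Schedule: 90 min reaction incubation at room temperature, dark. Signal: resazurin-to-resorufin fluorescence via G6PDH and diaphorase coupling, 525/613 nm. Controls: DMSO-enzyme wells negative, buffer-substituted wells positive.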
TbHK1 inh: blocks Trypanosoma brucei hexokinase 1 activity; recombinant TbHK1, G6PDH-coupled NADH A340; inhibition, % at 10 µM; 220,000 compounds, 0.11% hits; AID 1430;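 active means inhibition of 50% or more in the single-dose primary screen; inactive means inhibition below 50%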
HSP90 inh: blocks HSP90-mediated luciferase refolding in reticulocyte lysate. AID 1789. 290,000 compounds, 0.91% hits. Rabbit reticulocyte lysate, luciferase refolding luminescence, 3 h. inhibition, % at 5.6 µM;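 active means inhibition above the screen-wide mean plus 3 SD, computed separately per campaign, cut at about 16% in these data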;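 further: inhibitors lower the luminescence because luciferase stays unfolded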
Hsp70 act: switches on Hsp70 transcription; activation, % at 10 µM; 200,000 compounds, 0.04% hits; HeLa Hsp70 promoter luciferase reporter, luminescence; scaled: vehicle 0, proteasome-inhibitor control 100%;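 active means activation above the mean across all tested compounds plus 3 SD, cutoff set per campaign, cut at about 5.5% in these data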
HSF1 inhib: HSF1 inhibition; NIH3T3-HGL HSE-luciferase, MG132-induced, luminescence 8 h; hits give low values; activity change, negative = inhibition, % at 7.5 µM (by protocol); 300,000 compounds, 0.77% hits; AID 2098;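 active means more than half of replicate wells show activity change below -50%, luminescence cut by over half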;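 further: luciferase reports HSF-1 transcriptional activity via heat shock element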
Hits are given with their value; – = inactive; · = no result given.

SMILES	HSF-1 act	HKDC1 inhibitor	TbHK1 inh	HSP90 inh	Hsp70 act	HSF1 inhib
CCCNC(=O)c1c(N)n(Cc2ccco2)c2nc3ccccc3nc12	–	–	–	–	–	–
COc1ccc(CN2CC=C(c3ccc(F)cc3)CC2)cc1Br	–	–	·	–	·	-68
Cc1ccc(C2=NCC(=O)Nc3ccc(Br)cc32)cc1	–	–	·	–	·	–
COc1ccc(CCNCc2cccn2C)cc1OC	–	–	·	–	·	–
CSCc1nnc2n1-c1ccc(Cl)cc1C(c1ccccc1)=NC2	–	–	–	–	–	-87
CCOc1cc2c(cc1OCC)-n1cccc1C(c1c(O)cccc1OC)NC2 (stereo not given)	–	–	·	–	·	–
COc1ccc(C(=O)C2CCCN(Cc3cccc(C)n3)C2)c(OC)c1 (stereo not given)	–	–	–	–	·	–
COc1ccc(/C=C2\C(=O)NC(=S)N(C)C2=O)cc1C	–	36	–	–	–	–
CC(N)C(=O)NC1C2C(=C(O)CC(O)C2O)C(=O)OC1(C)C(Cl)Cl (stereo not given)	·	–	·	·	·	·
C=Cc1cc(OC)c2c(c1)c(=O)oc1c2cc(OC)c2c(O)ccc(C3OC(C)C(O)C(C)(O)C3O)c21 (stereo not given)	·	–	·	·	·	·
CC(Cc1ccccc1)NCC(=O)Nc1cc(N(C)C)nc2ccccc12 (stereo not given)	58.0	–	–	–	·	–
C=CCC1(CCCCC)C(=O)NC(=S)NC1=O	·	–	·	·	·	·
Cc1ccc2c(c1)N(C(=O)CCC(=O)N1CCC3(CC1)OCCO3)CCO2	–	–	·	–	·	-50.9
CCCCC1C(=O)NC(=S)NC1=O	–	·	–	–	–	-66.7
CNC(=O)Oc1cccc(-c2cn3cc(Cl)ccc3n2)c1	–	–	–	49	–	–
O=C1NC(=O)N(c2ccccc2)C(=O)/C1=C/C=C/c1ccco1	–	–	–	–	·	–
O=C(C1CCC(=O)N1C1CCCC1)N1CCC2(CC1)OCCO2 (stereo not given)	–	–	–	–	–	–
CC(C)(CN)CC(=O)O	83	–	–	–	·	–
CC1(C)C[C@H]2C=C(C=O)[C@]3(C=O)C[C@]3(C)[C@H]2C1	–	–	–	–	–	-76
CN1C(=O)/C(=C\c2ccc(N3CCCCCC3)cc2)C(=O)NC1=S	–	–	–	–	·	–
Cc1cc(C)nc(-n2c(C)nc3cc(Cl)ccc3c2=O)c1	–	–	–	–	–	-78
Cc1cccc(OP(N)(=O)Oc2cccc(C)c2C)c1C	–	–	–	–	·	–
N#CC(c1cccnc1)N1CCOCC1 (stereo not given)	–	–	·	16	·	–
CCC(COC(=O)NC)NC(=O)Oc1cccc(C)c1 (stereo not given)	–	–	–	–	–	–
CCN(CC)C(=O)c1ccc(NC(=O)COc2ccccc2F)cc1	–	–	–	–	–	–
SMILES	HSF-1 act	HKDC1 inhibitor	TbHK1 inh	HSP90 inh	Hsp70 act	HSF1 inhib
CC(Cc1ccccc1)NCc1ccccc1O (stereo not given)	–	–	–	–	–	–
COc1ccc(Br)cc1CN1CCN(CCO)CC1	–	–	–	–	–	-87
CCCC[N+]12CCC(CC1)C(C(O)(c1ccccc1)c1ccccc1)C2 (stereo not given)	–	–	–	–	·	-65.3
COc1ccc(C(=O)C2CCCN(Cc3ccc(C)s3)C2)c(OC)c1 (stereo not given)	63.4	–	–	–	–	–
O=C1c2cccc3cccc(c23)C(=O)N1/N=C/c1c(O)n(-c2ccccc2)c(=O)[nH]c1=O	–	–	–	–	–	–
C=CCn1c(O)c(C(C)=NC2CC2)c(=O)[nH]c1=O	–	–	–	–	–	–
Cc1nc2ccccc2c(=O)n1-c1cccc([N+](=O)[O-])c1	–	–	·	–	·	–
CSc1ccc(C(=O)C2CCCN(Cc3cc4ccccc4[nH]3)C2)cc1 (stereo not given)	–	–	–	–	–	–
S=P1(Oc2ccccc2)Nc2ccccc2N1	·	–	·	·	·	·
Cc1ccsc1/C=C1\C(=O)NC(=S)N(C)C1=O	–	–	·	–	·	-67
COCCNC(=O)c1c(NC(=O)c2ccc(Br)o2)n(Cc2ccccc2)c2nc3ccccc3nc12	66	–	–	–	–	–
CCCNC(=O)N1[C@H]2CC[C@@H]1C(C(=O)OC)=C(c1ccccc1)C2	–	–	·	·	·	–
